Assay results reported in the EternaBench riboswitch data.

System: MS2 coat protein
Experiment: apparent Kd, MS2 coat protein; higher = weaker binding; RNA-MaP array; FMN 200 µM where present
Summary of the method: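 Stalled E. coli RNA polymerase transcribed each design on Illumina sequencing-chip clusters. The clusters were titrated with SNAP-549-labelled MS2 coat protein, starting at 0.7 or 1.5 nM and doubling up to 3 µM, first without ligand and then with constant ligand, in 100 mM Tris-HCl pH 7.5, 80 mM KCl, 4 mM MgCl2, BSA, DTT, yeast tRNA and Tween-20. Green signal was normalised to red-channel RNA signal and to the control-cluster median Fmax. The apparent Kd is the median of filtered binding-curve fits made for each cluster.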

[1] = designed as: ON switch for flavin mononucleotide, no ligand
[2] = ligand present: flavin mononucleotide, designed as: ON switch for flavin mononucleotide
[3] = designed as: OFF switch for flavin mononucleotide, no ligand
[4] = ligand present: flavin mononucleotide, designed as: OFF switch for flavin mononucleotide

| Sequence | apparent Kd [1] | apparent Kd [2] | apparent Kd [3] | apparent Kd [4] |
| --- | --- | --- | --- | --- |
| UUGCCUCAGAACAUGAGGAUCACCCAUGUGCUGCGGGCAACGUAGGAUAUGACGGUAUGAUACCGUCAGAAGGAUGAUGGUACC | 5.62 nM | 5.25 nM | – | – |
| GGUACACAUGAGGAUCACCCAUGUCGUAUGACAUGAGGAUAUGUACAGACUUCGGUCUGUACAGAAGGCAUGUGUC | 28.1 nM | 445 nM | – | – |
| CGCACUGAUAGAGGAUAUGUUUUACAUGAGGAUCACCCAUGUGUACAUGGAUUAAUAUAUAAGUAACAGAAGGCUAUUUGUGCG | – | – | 18.9 nM | 15.1 nM |
| CAUUAACAUGAGGAUCACCCAUGUGAGGAUAUGAUAUUACUUGGACAGCUGUGGUCAAUCAGAAGGCACAUCUU | – | – | 27.8 nM | 32.9 nM |
| GCCAUCGCAUGAGGAUAUGGACAGCUUUGCUGUCCAGAAGGCAUGUCAAUAGACAUGAGGAUCACCCAUGUAGUUAAGAUGGCA | 771 nM | 52.2 nM | – | – |
| ACAUGCAUAGCGAUAUGAUCGAAAAGUCAUGUCGCAAAAUUUAGAAGGACAUGAGGAUCACCCAUGUAGGAUAUGGGAGCAUGA | 57.9 nM | 13.2 nM | – | – |
| AUCCGGCGUGUAGGAUAUGGAAAAAAUUAGGAUCCAGAAGGACAUGAGGAUCACCCAUGUACAUGUAAACAGUCAUCACCGGAA | – | – | 33.5 nM | 51.7 nM |
| AGGUAACAUGAGGAUCACCCAUGUCAGGAUAUCAUAAAGAUUAGAUUAGAGAAGAGGUUGAGAAGGGACUAUAU | – | – | 44.9 nM | 38.4 nM |
| CAGGUAGACUGAGGAUAUACAUGACUUAGUCUAUCUAGGUCAUUAACCACAUGAGGAUCACCCAUGUAGAAGGCAGUCUGCCUG | – | – | 16.3 nM | 19.6 nM |
| UACGAAUACCCUCGUCGGCUGAAUCCAGAAGGACCACAUGAGGAUCACCCAUGUCGAAGAUAAAGGUAGGAUAUGGAGUGCCUA | 119 nM | 23.9 nM | – | – |
| GCUAGUAUUGCAGGAUAUUGAGAUUAAUUAAGGCAAGAAGGGCAUUACAUGAGGAUCACCCAUGUUUUCCUUAGUCAUACUAGC | – | – | 7.12 nM | 7.4 nM |
| ACUAUACGAGGAUAUACUGACGGGCCUCGGGCGUCCCUGAGACAUGAGGAUCACCCAUGUAGAAGGCGUAUACU | – | – | 38.4 nM | 216 nM |
| AUCGGUCCGUAGAAGGGUGACAUGAGGAUCACCCAUGUGCCGUGGGCAUUUAUGCCUCCACGGCCACAGGAUAUACGGAGUUGA | 54 nM | 36.8 nM | – | – |
| UGUUGUUGAUAGGAUAUACUUGUAGGAGUUGUAGUAGAAGGAUCUACAUGAGGAUCACCCAUGUAGGAGUGAGU | – | – | 17.5 nM | 17.2 nM |
| AUAAUUUUAUAUAUCUUAUUUAUCAGAAGGCAUAACAUGAGGAUCACCCAUGUAUAUUAUUGUUAUGAGGAUAUGAUUUAGUUA | – | – | 10.1 nM | 58.3 nM |
| AGAUGGUAGAGAGGAUAUCAUGUGCUGACAUGAGGAUCACCCAUGUAGGGACGUCAGUCCAAUUAUGAGAAGGCUCUACCAUCU | 49.4 nM | 40.2 nM | – | – |
| UUGGACGUCGUAGGAUAUGUAGGAUAUUCCUACAUGAGGAUCACCCAUGUUGACUUGGAAGAAGGACAGAAGGACGAUGUCCAU | 22 nM | 4.06 nM | – | – |
| GGGAGACAUGAGGAUCACCCAUGUGAAAACGUGGCAGGAUAUCCAUGGAAACCAUACUGUGGAGAAGGGCCUUGUC | 77.9 nM | 40.5 nM | – | – |
| UGUGUGUGACAGGAUAUGCUGGUUGUGUGGCGGGUAGAAGGGUCUACAUGAGGAUCACCCAUGUGGCCGGUUGG | – | – | 22.8 nM | 21.5 nM |
| UGAUAGGACAGAGGAUAUACAUGCUAGAGAUACUAGCUAAAUUUCCUCACAUGAGGAUCACCCAUGUAGAAGGCUGUCCUAUCU | – | – | 19.4 nM | 378 nM |
| CCCUUUAGAAAAGGGACAUGAGGAUCACCCAUGUAGGCUGCACAGGAUAUCGAUCGGAGGCGGUACGAGAAGGGUGAUGUCAUU | 58.3 nM | 72.1 nM | – | – |
| GUAGCUAUCGGAGGAUAUUCAUACCGGAAACGGACAUGAGGAUCACCCAUGUGGCGAAAGCCUUGGGAGAAGGCUGAUAGCUAC | 257 nM | 7.37 nM | – | – |
| GUGUAGAUAGGAUAUACGUGAGUCUAGCGAAGCUAGAUUCUACAUGAGGAUCACCCAUGUAGAAGGGUCUACAC | – | – | 16.1 nM | 18.6 nM |
| AAUUAACUCACAGGAUAUAGCAGAGGUCGCGCGAACUUACAGGCGACGAGGCUAGAAGGGUGACCACAUGAGGAUCACCCAUGU | 770 nM | 72.4 nM | – | – |
| UGGAUAGGAAAAUUUGUCCAUUGUACAGAAGGCCAACAUGAGGAUCACCCAUGUAAGAAAAGGAUGGAGGAUAUGUAUAGGGCC | 64.5 nM | 20.9 nM | – | – |
| UGCGGUAGAGGAUAUACGUAGAAGUAGAUUCAUGUAAAACUACAUGAGGAUCACCCAUGUAGAAGGCUAUCGCU | – | – | 22.9 nM | 230 nM |
| GCUGGAAAAGGAUAUACAUAACGUGCGUCAGCACGAGGCCUACAUGAGGAUCACCCAUGUAGAAGGUUUCCAGC | – | – | 17.1 nM | 25.9 nM |
| AUUACAUGAGGAUCACCCAUGUACAGAACGUUUCAUUACAGUGAGGAUAUACGAAAUGUAGGAGCGUAGAAGGCACUGGGUACA | 129 nM | 40.1 nM | – | – |

| Sequence | apparent Kd [1] | apparent Kd [2] | apparent Kd [3] | apparent Kd [4] |
| --- | --- | --- | --- | --- |
| UCGAUCGGAGGAUAUGCUAAUGCAACUACUGCAGUUUCAAAACAUGAGGAUCACCCAUGUAGAAGGCCGAUAUA | – | – | 17 nM | 15.6 nM |
| GUAGUAUUAAGUUCAUAAUAUAGGAUAGAAGGUGAAAAUUUGACAUGAGGAUCACCCAUGUAAUUCAAGGAUAUGUAGUAACUC | 97.7 nM | 80.1 nM | – | – |
| GGCGAACAGGCUAACAUGAGGAUCACCCAUGUGGACUCAUGGUAGGAUAUCGGGAAGGAGGAAACCGAGAAGGGCCGGUGAGCU | 67.7 nM | 26.3 nM | – | – |
| CUUGUUUAAGUGAGGAUAUACUGUUAGUAAUGAUUGUAGAAGGUACAUGAGGAUCACCCAUGUUUAUUUAUAUU | – | – | 17.8 nM | 16.7 nM |
| CUGAGCUGAGGAUAUACAUGAGGAUCACCCAUGUGUUGGAGCUUGCGUACAGGCAGAUGUAGAAGGCAGUUCGG | – | – | 23.6 nM | 88.2 nM |
| CGGAACAUGAGGAUCACCCAUGUAGCUACUUAAAGGUGCUACAGAAGGGACAUUGCGCGUCAUGGUCAGGAUAUGUAGGGCGGA | 148 nM | 62.4 nM | – | – |
| AUUAUUUAUAGUUAUUGGUAAUUGACAGAAGGUGAAAGUGUCACAUGAGGAUCACCCAUGUUCUUCAAGGAUAUGUUGGUAUAC | 88.3 nM | 14 nM | – | – |
| GUUUGGAGUGGAGGAUAUGCGGACGAACGAUAAGCAGAAGGCCACAUGAGGAUCACCCAUGUCGGCUGUGCCGGGUGGUUGACG | – | – | 41.6 nM | 50.8 nM |
| GCUGUGGCAUGAGGAUAUGGUCUGCUUUGCAGACCAGAAGGCAUGUCAAUAGACAUGAGGAUCACCCAUGUAGUUAACACAGCA | 510 nM | 38.6 nM | – | – |
| UUGAAUCGAAACAUGAGGAUCACCCAUGUGUCGUAGGUAGCAUAGGAUAUGUACAUACUGUUGGGAUAGAAGGAUGAUGAUGCU | 8.62 nM | 7.47 nM | – | – |
| UUCGUGCAGCAUUGCUGUACGCGUACAUGAGGAUCACCCAUGUAGGAUAUGGUAGGCAAAGCUUACUAGAAGGAUAUAGUGAUC | – | – | 109 nM | 114 nM |
| UGGUACUAGGGAGGAUAUGGGAAGAUACAUGAGGAUCACCCAUGUUUAAGAAUGCCGAGUGGCAACUAGAAGGCCCUAGUACCU | 478 nM | 20.5 nM | – | – |
| UUGAGGUCAGGAUAUGCAUGGCGGGACUUGCGUCGUGGCGUGGAGAAGGGACAUGAGGAUCACCCAUGUGGAGA | – | – | 83.5 nM | 81.6 nM |
| CCGAGUGGCGUACAGGAUAUGUUGCGUGGAACAUGAGGAUCACCCAUGUAUUUGCUCCUGCAUACGCAGAAGGGUGCGUCCUGGG | 52.9 nM | 17.4 nM | – | – |
| GACAUACAUGAGGAUCACCCAUGUUCAGAAGGACAAGGAUAUGUGUGGAAACCAUACUAUACAGAAGGUGUCUGUC | 37.6 nM | 19.9 nM | – | – |
| UUUGUCUGUGUGAGGAUAUACUUUGUUUGGUCGUUGUAGAAGGCACAUGAGGAUCACCCAUGUAGUUUGUUGUG | – | – | 20.4 nM | 22.9 nM |
| GUAGCAUAUGAUUUACAUGAGGAUCACCCAUGUAUCAUGGGUAAGGAUAUUGAUGUUAUGUUAAUCAAGAAGGUACUAUGCUAC | 281 nM | 18.9 nM | – | – |
| AGUAUGCACGCAGGAUAUACAUGAGGAUCACCCAUGUGGAACAGUGUAGUACUAGUUGAUCCUCAGUAGAAGGGCGGUCAAAUA | – | – | 47.8 nM | 42.7 nM |
| UCUUUGUUUGUGAGGAUAUCGGUGGGAUGGGUUGUCGAGAAGGCACAUGAGGAUCACCCAUGUGUGGGACAGCA | – | – | 15.3 nM | 15.2 nM |
| AAAUUCUGAGGAUAUCGAUGUUUGUACAUGAGGAUCACCCAUGUCCUUUUUAUUUAAUCCCGAGAAGGCAGUGUAU | – | – | 29 nM | 25.8 nM |
| CAGUAUUGAGGAUAUACAUGAGGAUCACCCAUGUGUUCCAGCUAGGAAACUAGCAAAAGUAGAAGGCAGUACUG | – | – | 21.6 nM | 186 nM |
| AGAACUGAUAGAGGAUAUGUUUUACAUGAGGAUCACCCAUGUGUACAAGGAUCAAUAUAUUAGUAACAGAAGGCUAUUAGUGAG | – | – | 13.2 nM | 19.5 nM |
| ACUGGUGCAGGAUAUGCAAUCGUGCUUCGGCACGUAAGAUCACAUGAGGAUCACCCAUGUAGAAGGGCACCAGU | – | – | 20.3 nM | 65.7 nM |
| UGGCUACAUGAGGAUCACCCAUGUCAGGAUAUGCCGUUGAAUUGACAUCAACGUACGGGUAGAAGGGACUGCGU | – | – | 39.5 nM | 38.8 nM |
| AUAGAAGACUAGAAGGACCUAGUUGUAUAUUGUCGAGGUAUAUAGUUAGGUAGGAUAUGGGACAUGAGGAUCACCCAUGUCUUG | 8.51 nM | 7.75 nM | – | – |
| AGAUUAUGAGGAUAUCGAGUUUAGUACAUGAGGAUCACCCAUGUUAUCCAGGUCUCGUUUCGAGAAGGCAUGAUUC | – | – | 33.5 nM | 30.9 nM |
| AAACCGUGUGGAGGAUAUGCAGUUGAGGUAAGGCGGCAGCUCUAUACGACAGCAGAAGGCCACAUGAGGAUCACCCAUGUAGGU | – | – | 122 nM | 53.2 nM |
